Activity calls are given as the source filed them. No cut-off for these calls is given here.
Legend:
Mahlavu [1] = test: Induction of […] in human Mahlavu cells assessed as PARP cleavage at IC50 after 72 hrs by Western blotting analysis; format: functional, cell-based
HepG2 [2] = test: Cytotoxicity against human HepG2 cells after 24 hrs by SRB assay; format: functional, cell-based; details: HepG2, 24 h
Summary of the method: (§1)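 Sulforhodamine B assay. Cells seeded at 2000–10,000/well and treated the next day in triplicate with ten concentrations (DMSO vehicle, under 1% final) for 24, 48 or 72 h at 37 °C, 5% CO2. Fixed with ice-cold TCA for 1 h at 4 °C, stained with 0.4% SRB in 1% acetic acid, dye solubilized in 10 mM Tris base, A515 read. % inhibition = 100 × (1 − OD drug/OD DMSO). IC50 taken from dose–response curves.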

[3] = Cytotoxicity against human Mahlavu cells after 24 hrs by SRB assay; format: functional, cell-based; summary of the method: as §1
Huh-7 [4] = test: Cytotoxicity against human HuH7 cells measured every 30 mins up to 120 hrs by RT-CES method
[5] = Cytotoxicity against human FOCUS cells after 72 hrs by SRB assay; format: functional, cell-based; summary of the method: as §1
Mahlavu [6] = test: Reduction in intrinsic cellular ATP consumption in human Mahlavu cells at IC50 after 24 hrs by bioluminescence assay; format: functional, cell-based
Summary of the method: (§2)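 Cells treated for 24 h, with staurosporine as positive control and DMSO-only controls. 20 µg lysate protein in kinase buffer (40 mM Tris-HCl pH 7.6, 20 mM MgCl2, 0.1 mg/ml BSA), no exogenous ATP added. Luciferase ATP-detection reagent added, 10 min in the dark at room temperature, then luminescence read. Higher signal taken as reduced ATP consumption.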

[7] = Cytotoxicity against human HCT116 cells after 72 hrs by SRB assay; format: functional, cell-based; details: HCT-116, 72 h
Summary of the method: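 SRB screen. Cells seeded at 2000–10,000/well and treated next day for 72 h with 40, 20, 10, 5 and 2.5 µM (DMSO under 1%). TCA fixation, 0.4% SRB staining, Tris solubilization, absorbance at 515 nm. Growth inhibition calculated relative to DMSO-only wells. IC50 derived from the five-concentration inhibition percentages.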

[8] = Cytotoxicity against human SKHEP1 cells after 72 hrs by SRB assay; format: functional, cell-based; details: SK-HEP1, 72 h
Summary of the method: (§3)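 Liver cancer cell panel, SRB assay after 72 h exposure to ten concentrations (DMSO vehicle under 1%). TCA-fixed, SRB-stained, absorbance at 515 nm. Percent cell death calculated against DMSO-only wells, and IC50 read from dose–response curves.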

[9] = Cytotoxicity against human Mahlavu cells after 48 hrs by SRB assay; format: functional, cell-based; summary of the method: as §1
T47D = test: Cytotoxicity against human T47D cells after 72 hrs by SRB assay; format: functional, cell-based
HepG2 [10] = test: Cytotoxicity against human HepG2 cells measured every 30 mins up to 120 hrs by RT-CES method
[11] = Cytotoxicity against human HuH7 cells after 24 hrs by SRB assay; format: functional, cell-based; details: Huh-7, 24 h; summary of the method: as §1
Mahlavu [12] = test: Cytotoxicity against human Mahlavu cells measured every 30 mins up to 120 hrs by RT-CES method
Mahlavu [13] = test: Induction of apoptosis in human Mahlavu cells assessed as PARP cleavage at IC50 after 72 hrs by Western blotting analysis; format: functional, cell-based
[14] = Cytotoxicity against human Mahlavu cells after 72 hrs by SRB assay; format: functional, cell-based; summary of the method: as §1
Huh-7 [15] = test: Reduction in intrinsic cellular ATP consumption in human HuH7 cells at IC50 after 24 hrs by bioluminescence assay; format: functional, cell-based; summary of the method: as §2
Huh-7 [16] = test: Induction of senescence in human HuH7 cells at IC50 to IC100 after 3 to 6 days by BrdU staining-based assay; format: functional, cell-based
Summary of the method: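 Huh7 cells (5000) on coverslips in 6-well plates, treated with compound at IC50 and IC100, doxorubicin 25 ng/ml, or DMSO for 3 and 6 days. Medium refreshed 24 h before assay, containing 30 µM BrdU in one plate. SA-β-gal staining and BrdU incorporation assessed in parallel.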

FOCUS = test: Cytotoxicity against human FOCUS cells assessed as condensed apoptotic nuclei after 72 hrs by Hoechst […] staining-based fluorescence microscopy; format: functional, cell-based
Mahlavu [17] = test: Induction of apoptosis in human Mahlavu cells assessed as Bcl2 expression at IC50 after 72 hrs by Western blotting analysis; format: functional, cell-based
HepG2 [18] = test: Cytotoxicity against human HepG2 cells after 72 hrs by SRB assay; format: functional, cell-based; details: HepG2, 72 h; summary of the method: as §1
[19] = Cytotoxicity against human HuH7 cells after 48 hrs by SRB assay; format: functional, cell-based; details: Huh-7, 48 h; summary of the method: as §1
[20] = Cytotoxicity against human Hep3B cells after 72 hrs by SRB assay; format: functional, cell-based, Hep 3B2; summary of the method: as §3
Mahlavu [21] = test: Cytotoxicity against human Mahlavu cells at 2.5 to 40 uM by RT-CES method; format: functional, cell-based; details: TDE = time-dependent effect
Summary of the method: (§4)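 Real-time impedance sensing (xCELLigence) on E-96 plates, run in triplicate. 2000 cells/well seeded; the next day medium was partly replaced and the compound added at 40, 20, 10, 5 or 2.5 µM, with DMSO-only and medium-only wells. Cell Index recorded every 30 min for at least 120 h at 37 °C, 5% CO2.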

Mahlavu [22] = test: Induction of apoptosis in human Mahlavu cells assessed as total cytochrome c level at IC50 after 72 hrs by Western blotting analysis; format: functional, cell-based
[23] = Cytotoxicity against human FOCUS cells after 24 hrs by SRB assay; format: functional, cell-based; summary of the method: as §1
Huh-7 [24] = test: Cytotoxicity against human HuH7 cells assessed as condensed apoptotic nuclei after 72 hrs by Hoechst […] staining-based fluorescence microscopy; format: functional, cell-based
[25] = Cytotoxicity against human FOCUS cells after 48 hrs by SRB assay; format: functional, cell-based; summary of the method: as §1
[26] = Cytotoxicity against human HuH7 cells after 72 hrs by SRB assay; format: functional, cell-based; details: Huh-7, 72 h; summary of the method: as §1
Huh-7 [27] = test: Cytotoxicity against human HuH7 cells at 2.5 to 40 uM by RT-CES method; format: functional, cell-based; details: TDE = time-dependent effect; summary of the method: as §4
[28] = Cytotoxicity against human SNU182 cells after 72 hrs by SRB assay; format: functional, cell-based; details: SNU-182, 72 h; summary of the method: as §3
PLC = test: Cytotoxicity against human PLC cells after 72 hrs by SRB assay; format: functional, cell-based; summary of the method: as §3
[29] = Cytotoxicity against human SNU475 cells after 72 hrs by SRB assay; format: functional, cell-based, SNU-475; summary of the method: as §3
HepG2 [30] = test: Cytotoxicity against human HepG2 cells at 2.5 to 40 uM by RT-CES method; format: functional, cell-based; details: TDE = time-dependent effect; summary of the method: as §4
HepG2 [31] = test: Cytotoxicity against human HepG2 cells after 48 hrs by SRB assay; format: functional, cell-based; details: HepG2, 48 h; summary of the method: as §1

| Compound | Activity (Mahlavu [1]) | IC50 [5] [nM] | Activity (Mahlavu [6]) | IC50 [7] [nM] | IC50 [8] [nM] | IC50 (T47D) [nM] | Activity (Mahlavu [13]) | IC50 [14] [nM] | Activity (Huh-7 [15]) | Activity (FOCUS) | Activity (Mahlavu [17]) | IC50 (HepG2 [18]) [nM] | IC50 [20] [nM] | Activity (Mahlavu [22]) | Activity (Huh-7 [24]) | IC50 [26] [nM] | IC50 [28] [nM] | IC50 (PLC) [nM] | further results |
| --- | --- | --- | --- | --- | --- | --- | --- | --- | --- | --- | --- | --- | --- | --- | --- | --- | --- | --- | --- |
| FC(F)(F)c1ccc(N2CCN(c3ncnc4c3ncn4C3CCCC3)CC2)cc1 | inactive | 100 | Active | < 100 | 200 | < 100 | inactive | 100 | Active | Active | inactive | 200 | 800 | inactive | Active | 200 | 9600 | 6400 | IC50 (HepG2 [2]): 1200 nM; IC50 [3]: 50100 nM; Activity (Huh-7 [4]): Dose-dependent effect; IC50 [9]: 300 nM; Activity (HepG2 [10]): Dose-dependent effect; IC50 [11]: 2700 nM; Activity (Mahlavu [12]): Dose-dependent effect; Activity (Huh-7 [16]): Active; IC50 [19]: 1400 nM; Activity (Mahlavu [21]): tde; IC50 [23]: 16700 nM; IC50 [25]: 300 nM; Activity (Huh-7 [27]): tde; IC50 ([29]; snu-475): Not Active; Activity (HepG2 [30]): tde; IC50 (HepG2 [31]): 800 nM |
| FC(F)(F)c1ccc(N2CCN(c3ncnc4[nH]cnc34)CC2)cc1 | inactive | 2900 | Active | 5100 | 4900 | 39400 | inactive | 2300 | Active | Active | inactive | 3700 | 6700 | inactive | Active | 3200 | 55400 | 10500 | IC50 ([29]; Homo sapiens, SNU-475, 72 h, read-out: IC50): 9600 nM |

Reference: ChEMBL document CHEMBL3352193, “Synthesis of novel substituted purine derivatives and identification of the cell death mechanism” (Eur J Med Chem, 2015)
